Assay results taken from ChEMBL document CHEMBL3286368, “Delayed and Prolonged Histone Hyperacetylation with a Selective HDAC1/HDAC2 Inhibitor” (ACS Med Chem Lett, 2014).

Assays:
Rhesus monkey = assay: Dose normalized AUC in rhesus monkey at 1 mg/kg, po; type: ADME, organism-based, Macaca mulatta; set-up: dose 1 mg/kg, route oral; conditions: in vivo
How it was run: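 Oral exposure, dose-normalized (μM·h·kg/mg), from a PK study also run with iv dosing (rat 2 mg/kg iv, 4 mg/kg po; monkey 0.5 mg/kg iv, 1 mg/kg po). Plasma clearance, Vdss, half-life and oral bioavailability also derived.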

[1] = Cmax in CD1 nu/nu mouse xenografted with human HCT116 cells at 150 mg/kg, po qd for 3 weeks; type: ADME, organism-based, HCT-116; set-up: dose 150 mg/kg, route oral; conditions: in vivo
How it was run: (§1)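 HCT116 cells (5 × 10^6 per mouse) injected subcutaneously into the right flank of CD1 nu/nu mice. Once tumors reached ~325 mm3, mice were randomized into groups of 12 and dosed orally for 21 days, once daily (qd) or biweekly (biw). Vehicle was 40% v/v PEG-400 plus 25% w/v HPβCD at 20 μL/g.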

Mus musculus [2] = assay: Unbound Cmin in 3 week po dosed CD1 nu/nu mouse xenografted with human HCT116 cells after 24 hrs; type: ADME, organism-based, HCT-116; conditions: in vivo
Mus musculus [3] = assay: Inhibition of HDAC in CD1 nu/nu mouse tumor xenografted with human HCT116 cells assessed as plasma drug level causing increase in H2BK5 acetylation at 100 mg/kg, po bid after 1 hr by ELISA; type: functional, HCT-116
Mus musculus [4] = assay: Inhibition of HDAC in CD1 nu/nu mouse tumor xenografted with human HCT116 cells assessed as plasma drug level causing increase in H2BK5 acetylation at 200 mg/kg, po qd after 48 hrs by ELISA; type: functional, HCT-116
Mus musculus [5] = assay: Inhibition of HDAC in CD1 nu/nu mouse tumor xenografted with human HCT116 cells assessed as plasma drug level causing increase in H2BK5 acetylation at 100 mg/kg, po bid after 8 hrs by ELISA; type: functional, HCT-116
[6] = AUC (0 to 24 hrs) in CD1 nu/nu mouse xenografted with human HCT116 cells at 50 mg/kg, po qd for 3 weeks; type: ADME, organism-based, HCT-116; set-up: time < 24 hr, dose 50 mg/kg, route oral; conditions: in vivo
How it was run: (§2)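 HCT116 cells (5 × 10^6/mouse) injected sc into right flank of CD1 nu/nu mice; at ~325 mm3 tumors, randomized into groups of 12. Oral dosing 21 days, once daily or biweekly, in 40% v/v PEG-400 and 25% w/v HPβCD at 20 μL/g. […] Tumor size by caliper.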

[7] = Oral bioavailability in beagle dog at 1 mg/kg; type: ADME, organism-based, Canis lupus familiaris; conditions: in vivo
[8] = Volume of distribution at steady state in beagle dog at 0.5 mg/kg, iv; type: ADME, organism-based, Canis lupus familiaris; set-up: dose 0.5 mg/kg, route intravenous; conditions: in vivo, read-out: Vdss
How it was run: (§3)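 Intravenous dosing at 5 (mouse), 2 (rat), 0.5 (dog) and 0.5 (monkey) mg/kg. Plasma clearance, steady-state volume of distribution and half-life derived from the plasma profile.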

in vivo [9] = conditions: CD1 nu/nu, mouse, po, 525 mg/kg
Canis familiaris = assay: Dose normalized AUC in beagle dog at 1 mg/kg, po; type: ADME, organism-based, Canis lupus familiaris; set-up: dose 1 mg/kg, route oral; conditions: in vivo
Mus musculus [10] = assay: Inhibition of HDAC in CD1 nu/nu mouse tumor xenografted with human HCT116 cells assessed as plasma drug level causing increase in H2BK5 acetylation at 100 mg/kg, po bid after 72 hrs by ELISA; type: functional, HCT-116
Mus musculus [11] = assay: Inhibition of HDAC in CD1 nu/nu mouse tumor xenografted with human HCT116 cells assessed as plasma drug level causing increase in H2BK5 acetylation at 67 mg/kg, po tid after 48 hrs by ELISA; type: functional, HCT-116
[12] = Half life in rhesus monkey at 0.5 mg/kg, iv; type: ADME, organism-based, Macaca mulatta; set-up: dose 0.5 mg/kg, route intravenous; conditions: in vivo; how it was run: as §3
[13] = Volume of distribution at steady state in CD-1 mouse at 5 mg/kg, iv; type: ADME, organism-based; set-up: dose 5 mg/kg, route intravenous; conditions: in vivo, read-out: Vdss; how it was run: as §3
[14] = Volume of distribution at steady state in rhesus monkey at 0.5 mg/kg, iv; type: ADME, organism-based, Macaca mulatta; set-up: dose 0.5 mg/kg, route intravenous; conditions: in vivo, read-out: Vdss; how it was run: as §3
[15] = AUC (0 to 24 hrs) in CD1 nu/nu mouse xenografted with human HCT116 cells at 875 mg/kg, po administered biweekly for 3 weeks; type: ADME, organism-based, HCT-116; set-up: time < 24 hr, dose 875 mg/kg, route oral; conditions: in vivo; how it was run: as §2
[16] = Cmax in CD1 nu/nu mouse xenografted with human HCT116 cells at 100 mg/kg, po qd for 3 weeks; type: ADME, organism-based, HCT-116; set-up: dose 100 mg/kg, route oral; conditions: in vivo; how it was run: as §1
in vivo [17] = conditions: CD1 nu/nu, mouse, po, 50 mg/kg
in vivo [18] = conditions: CD1 nu/nu, mouse, po, 150 mg/kg
Mus musculus [19] = assay: Inhibition of HDAC in CD1 nu/nu mouse tumor xenografted with human HCT116 cells assessed as plasma drug level causing increase in H2BK5 acetylation at 100 mg/kg, po bid after 4 hrs by ELISA; type: functional, HCT-116
[20] = Oral bioavailability in CD-1 mouse at 10 mg/kg; type: ADME, organism-based; conditions: in vivo
Mus musculus [21] = assay: Inhibition of HDAC in CD1 nu/nu mouse tumor xenografted with human HCT116 cells assessed as plasma drug level causing increase in H2BK5 acetylation at 200 mg/kg, po qd after 4 hrs by ELISA; type: functional, HCT-116
[22] = Plasma clearance in beagle dog at 0.5 mg/kg, iv; type: ADME, organism-based, Canis lupus familiaris; set-up: dose 0.5 mg/kg, route intravenous; how it was run: as §3
Mus musculus [23] = assay: Inhibition of HDAC in CD1 nu/nu mouse tumor xenografted with human HCT116 cells assessed as plasma drug level causing increase in H2BK5 acetylation at 67 mg/kg, po tid after 8 hrs by ELISA; type: functional, HCT-116
[24] = Drug metabolism in liver microsomes (unknown origin) assessed as CYP-mediated oxidation; type: ADME
[25] = Drug metabolism in human hepatocytes assessed as glucose conjugate level; type: ADME, cell-based, Hepatocyte
Mus musculus [26] = assay: Inhibition of HDAC in CD1 nu/nu mouse tumor xenografted with human HCT116 cells assessed as plasma drug level causing increase in H2BK5 acetylation at 67 mg/kg, po tid after 1 hr by ELISA; type: functional, HCT-116
in vivo [27] = conditions: CD1 nu/nu, mouse, po, 200 mg/kg
in vivo [28] = conditions: CD1 nu/nu, mouse, po, 100 mg/kg
[29] = AUC (0 to 24 hrs) in CD1 nu/nu mouse xenografted with human HCT116 cells at 525 mg/kg, po administered biweekly for 3 weeks; type: ADME, organism-based, HCT-116; set-up: time < 24 hr, dose 525 mg/kg, route oral; conditions: in vivo; how it was run: as §2
[30] = AUC (0 to 24 hrs) in CD1 nu/nu mouse xenografted with human HCT116 cells at 100 mg/kg, po qd for 3 weeks; type: ADME, organism-based, HCT-116; set-up: time < 24 hr, dose 100 mg/kg, route oral; conditions: in vivo; how it was run: as §2
[31] = Drug metabolism in human hepatocytes assessed as oxidation of piperidine ring; type: ADME, cell-based, Hepatocyte
[32] = Drug metabolism in human hepatocytes assessed as carboxylic acid level; type: ADME, cell-based, Hepatocyte
[33] = Drug metabolism in human hepatocytes assessed as glucuronide conjugate level; type: ADME, cell-based, Hepatocyte
[34] = Volume of distribution at steady state in Sprague-Dawley rat at 2 mg/kg, iv; type: ADME, organism-based; set-up: dose 2 mg/kg, route intravenous; conditions: in vivo, read-out: Vdss; how it was run: as §3
[35] = AUC (0 to 24 hrs) in CD1 nu/nu mouse xenografted with human HCT116 cells at 350 mg/kg, po administered biweekly for 3 weeks; type: ADME, organism-based, HCT-116; set-up: time < 24 hr, dose 350 mg/kg, route oral; conditions: in vivo; how it was run: as §2
[36] = Cmax in CD1 nu/nu mouse xenografted with human HCT116 cells at 350 mg/kg, po administered biweekly for 3 weeks; type: ADME, organism-based, HCT-116; set-up: dose 350 mg/kg, route oral; conditions: in vivo; how it was run: as §1

## Nc1ccc(-c2cccs2)cc1NC(=O)c1ccc(N2CCC3(CC2)CNC(=O)O3)nc1
Rhesus monkey
  AUC/dose: 1.8 µM·kg·h/mg
[1]
  Cmax: 16.6 µM
Mus musculus [2]
  fCmin: 48 nM
Mus musculus [3]
  INH: 14.3 µM
Mus musculus [4]
  INH: 0.2 µM
Mus musculus [5]
  INH: 9.9 µM
[6]
  AUC at 24 h: 40 µM·h
[7]
  bioavailability: 17%
[8]
  Vd: 2.2 L/kg
In vivo [9]
  concentration at 24 h: 9.4 µM
Canis familiaris
  AUC/dose: 0.3 µM·kg·h/mg
Mus musculus [10]
  INH: 0.2 µM
Mus musculus [11]
  INH: 0.1 µM
[12]
  half-life: 7.1 h
[13]
  Vd: 2.1 L/kg
[14]
  Vd: 7.8 L/kg
[15]
  AUC at 24 h: 1220 µM·h
[16]
  Cmax: 6.9 µM
In vivo [17]
  concentration at 24 h: 0.9 µM
In vivo [18]
  concentration at 24 h: 3.3 µM
Mus musculus [19]
  INH: 9.6 µM
[20]
  bioavailability: 82%
Mus musculus [21]
  INH: 17.2 µM
[22]
  clearance: 22 mL/min/kg
Mus musculus [23]
  INH: 8.2 µM
[24]
  Drug metabolism: metabolite_notdetected
[25]
  Drug metabolism: metabolite_notdetected
Mus musculus [26]
  INH: 14.9 µM
In vivo [27]
  concentration at 24 h: 5 µM
In vivo [28]
  concentration at 24 h: 0.5 µM
[29]
  AUC at 24 h: 808 µM·h
[30]
  AUC at 24 h: 110 µM·h
[31]
  Drug metabolism: metabolite_notdetected
[32]
  Drug metabolism: metabolite_notdetected
[33]
  Drug metabolism: metabolite_notdetected
[34]
  Vd: 0.7 L/kg
[35]
  AUC at 24 h: 566 µM·h
[36]
  Cmax: 32.8 µM
